DDE Tn7 FP inh: inhibitors of Tn7 peptide binding to fibrin DD(E), primary screen, biochemical, fluorescence polarization, human fibrin, Tn7 probe; Fibrinogen beta chain (Homo sapiens), P02675; FP displacement of FITC-Tn7 peptide from fibrin DD(E); 0% = median of compound wells per plate; inhibition, % at 8.3 µM; hit rate 0.13% among 370,000; AID 720508, 2013;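 active = inhibition above the mean of compounds falling within the control limits plus 3 SD of them, cut at about 14% in these data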
Target sequence (P02675 whole entry, looked up): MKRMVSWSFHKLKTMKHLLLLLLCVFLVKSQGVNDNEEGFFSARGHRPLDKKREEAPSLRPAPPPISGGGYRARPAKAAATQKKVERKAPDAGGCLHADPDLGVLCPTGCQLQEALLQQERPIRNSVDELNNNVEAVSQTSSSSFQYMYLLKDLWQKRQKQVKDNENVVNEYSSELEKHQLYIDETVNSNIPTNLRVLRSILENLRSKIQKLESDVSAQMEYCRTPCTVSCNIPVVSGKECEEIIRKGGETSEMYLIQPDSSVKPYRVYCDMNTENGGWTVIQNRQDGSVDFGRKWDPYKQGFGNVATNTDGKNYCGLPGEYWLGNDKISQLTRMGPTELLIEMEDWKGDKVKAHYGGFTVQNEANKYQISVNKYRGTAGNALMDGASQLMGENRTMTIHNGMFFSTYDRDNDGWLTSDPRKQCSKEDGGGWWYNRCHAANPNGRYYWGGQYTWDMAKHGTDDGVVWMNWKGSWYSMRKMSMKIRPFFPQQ
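assay system = human clot-derived fibrin DD(E) complex | quantity = Fibrin-DD(E) at 2 µM final | timing = 10 min preincubation, 3 h with tracer, room temperature | signal = fluorescence polarization | measure = percent inhibition | benchmarks = high control wells with 10 µM unlabelled Aha-Tn7 peptide (full inhibition) | replicates = singlicate testing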
CRFBP-R2 block: antagonists of CRF-BP/CRF-R2 complex, primary screen, cell-based, HEK293, calcium dye fluorescence, uHTS. CRF-induced calcium fluorescence. inhibition, % at 11.8 µM. hit rate 0.59% among 350,000. AID 588475, 2011;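 active = inhibition of the ligand-induced calcium signal above about 50% at the single tested concentration, limit read from the data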
CRFBP-R2 agonist: agonists of CRF-BP/CRF-R2 complex, primary screen, cell-based, HEK293, calcium dye fluorescence, uHTS; hit rate 0.46% among 350,000; CRF-binding protein / CRF receptor 2 complex (human); activation, % at 13.2 µM; calcium dye fluorescence (FLIPR); percent of saturating CRF peptide response;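 active = activation of at least 50%, plus an integration ratio under a set limit after plate pattern correction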
DDE Tn6 FP inh: inhibitors of Tn6 peptide binding to fibrin DD(E), primary screen, biochemical, fluorescence polarization, human fibrin, Tn6 probe; inhibition, % at 8.3 µM; AID 720509, 2013; Fibrin DD(E) TRITC-Tn6 fluorescence polarization displacement; hit rate 0.21% among 370,000; Fibrinogen beta chain (Homo sapiens), P02675;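 active = inhibition above a per-campaign cutoff: mean of compounds within control limits plus 3 SD, cut at about 15% in these data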
Large screens that a line does not name were inactive. Hits are enriched below; roughly 1.3% of the tested compounds scored in any of these assays.

COc1cc(NC(=O)CSc2cc(C)c3cc(C)cc(C)c3n2)c(C(=O)O)cc1OC	CRFBP-R2 block 65
Cc1ccc(NC(=O)Cn2c(O)c(N=NC(N)=S)c3ccccc32)cc1	none
COC(=O)C1C(c2ccccc2)C(C(=O)OCc2ccco2)C1c1ccccc1 (stereo not given)	CRFBP-R2 block 59 (no result: DDE Tn7 FP inh, DDE Tn6 FP inh)
COC1=C[C@H](C(=O)NC2CCN(Cc3ccccc3)CC2)[C@@]2(C)Cc3ccccc3[C@H]2CC1=O	none (no result: CRFBP-R2 block, CRFBP-R2 agonist)
CC1(C)CC2CC(C)(CN2/C=C2/CCCCC2=O)C1 (stereo not given)	CRFBP-R2 block 115
CCOC(=O)[C@@H]1c2[nH]c3ccccc3c2C[C@@]2(C(=O)OC)C=CCN12	none (no result: CRFBP-R2 block, CRFBP-R2 agonist)
COc1cc(C(=O)NCC(=O)N/N=C/c2cccc(OC(=O)c3ccco3)c2)cc(OC)c1OC	none
Cc1ccccc1OCC(=O)OCC(=O)c1c[nH]c2ccccc12	CRFBP-R2 block 87
CCOC(=O)c1cc(S(=O)(=O)Nc2ccc(F)cc2F)cn1C	CRFBP-R2 block 72
O=C(COC(=O)c1ccc([N+](=O)[O-])cc1)NC1CCCC1	none
CC1(c2nnnn2Cc2ccccc2)CCSCC(=O)N1Cc1cccs1 (stereo not given)	none (no result: CRFBP-R2 block, CRFBP-R2 agonist)
CCOc1cc(C=C2C(=O)c3ccccc3C2=O)ccc1OCC(=O)Nc1ccc(C)cc1	CRFBP-R2 agonist 113
COC(CNC(=O)[C@H](Cc1ccccc1)NC1(C(=O)NC2CCCCC2)CCC1)OC	none (no result: CRFBP-R2 block, CRFBP-R2 agonist)
COc1cc(/C=C(\C#N)C(=O)c2c[nH]c3ccccc23)cc(OC)c1O	CRFBP-R2 agonist 85
Cc1cccc(C)c1OCC(=O)Nc1oc(-c2ccccc2)c(-c2ccccc2)c1C#N	CRFBP-R2 block 107
Cc1ccc(OCCOC(=O)Cn2nc(C)c([N+](=O)[O-])c2C)cc1	CRFBP-R2 block 54
COc1ccccc1CN(C)C(=O)C(c1ccccc1)c1ccccc1	CRFBP-R2 block 57
CSc1nnc(C)c(/C=C/Nc2ccc(C)cc2)n1	CRFBP-R2 agonist 105
CCCNC(=O)c1nnsc1S(=O)(=O)c1ccc(Cl)cc1	CRFBP-R2 block 70
CSC1=NSC2=NC(=O)/C(=C/c3coc4ccccc4c3=O)C(=N)N12	CRFBP-R2 agonist 313
CC#CCCC(=O)N1C=Cc2ccccc2C1C#N (stereo not given)	CRFBP-R2 block 56
COc1ccc(-n2c(SCC(=O)Nc3ccc(S(=O)(=O)Nc4nccs4)cc3)nnc2-c2cccs2)cc1	none (no result: CRFBP-R2 block, CRFBP-R2 agonist)
COc1ccc2nc(C)cc(NCc3ccc(F)cc3)c2c1	CRFBP-R2 agonist 73
COc1ccc(NC(=O)C[C@H]2C(=O)N(c3ccc(OC)cc3)C[C@@H]2c2ccc(Br)cc2)cc1	none
COc1ccccc1C(=O)NC1CCCCN(Cc2ccc(Cl)cc2)C1=O (stereo not given)	none (no result: CRFBP-R2 block, CRFBP-R2 agonist)
Cc1ccc2[nH]c(C(=O)N/N=C/c3ccccc3C(=O)O)c(-c3ccccc3)c2c1	CRFBP-R2 agonist 72
O=C(Nc1ccc(Br)cc1Cl)c1ccc2c(=O)n3c(nc2c1)CCC3	CRFBP-R2 agonist 101
COC(=O)[C@@]12CCCCC3=C1N(CCC3)C(=O)[C@H]2CC(=O)N1CCCCC1	none (no result: CRFBP-R2 block, CRFBP-R2 agonist)
CC(c1ccco1)N(C(=O)c1cc(Cl)cc(Cl)c1)c1ccccn1 (stereo not given)	none
Cc1ccc(-c2n[nH]c(=S)n2/N=C/c2cccn2C)cc1	CRFBP-R2 block 52
N#Cc1ccc(C(=O)Nc2nnc(-c3cccs3)o2)cc1	none
CCOC(=O)N1CCN(C(=O)C[C@H]2C[C@@]3(C(=O)OC)C(=C[C@H](C(C)(C)C)O[C@@H]3C)N(Cc3cccc4ccccc34)C2=O)CC1	none (no result: CRFBP-R2 block, CRFBP-R2 agonist)
COc1cccc(/C=c2\s/c(=C/C(=O)c3ccc(C)cc3)[nH]c2=O)c1OC	none
Cc1ccc(C2(C)NC(=O)N(CC(=O)N3CCc4ccccc43)C2=O)cc1 (stereo not given)	none
COCCCN1C(=O)[C@H](CC(=O)N2CCCC2)[C@]2(C(=O)OC)CCCCC=C12	none (no result: CRFBP-R2 block, CRFBP-R2 agonist)
O=C(C[C@H]1C[C@H](C(=O)N2CCOCC2)[C@@]2(CCC3CCCC3)c3[nH]c4cc(-c5ccco5)ccc4c3CCN2C1=O)NCc1cccc(C(F)(F)F)c1	none
Cc1cc(S(=O)(=O)NCc2ccccc2)ccc1OCC(=O)NCC1CCCO1 (stereo not given)	CRFBP-R2 agonist 241
CC1(C)Cc2ccccc2-c2c1c(=O)n(Cc1ccccc1)c1nnnn21	CRFBP-R2 block 61

Screens as filed in PubChem BioAssay.
